Experimental findings from ChEMBL document CHEMBL2311438, “Synthesis and biological evaluation of 4-hydroxy-4-(4-methoxyphenyl)-substituted proline and pyrrolidin-2-ylacetic acid derivatives as GABA uptake inhibitors” (Bioorg Med Chem, 2013) are described below.

Test [1] is filed under the species Bos taurus. In words: Inhibition of GAT3-mediated [3H]GABA uptake in bovine brain stem membrane fraction 2C assessed as remaining GABA uptake activity preincubated at 100 uM for 10 mins by scintillation counting. The test is classed as cell membranes. The essentials:
(§1)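 Preliminary single-concentration screen giving percent remaining GABA uptake. Membranes were preincubated with compound for 10 min at 37 °C in Tris-HCl pH 7.2 saline with glucose. Then 50 nM [³H]GABA plus unlabelled GABA was added for 4 min at 37 °C. Filtration harvest onto NaCl-presoaked glass-fibre filters, saline washes, liquid scintillation counting. IC50 pursued only when uptake fell below 50%.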

Test [2] is filed under the species Bos taurus. Put plainly: Inhibition of GAT1-mediated [3H]GABA uptake in bovine frontal cortex membrane fraction 2B assessed as remaining GABA uptake activity preincubated at 100 uM for 10 mins by scintillation counting. The class given is cell membranes. In short, it runs like this: as §1
The nature of test [3]: Inhibition of GAT1-mediated [3H]GABA uptake in bovine frontal cortex membrane fraction 2B compound preincubated for 10 mins by scintillation counting. The class given is cell membranes, Bos taurus. The essentials:
(§2)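 50 nM [³H]GABA plus unlabelled GABA added, then 4 min at 37 °C. Stopped by filtration through glass-fibre filters presoaked in 0.9% NaCl, washed, scintillation counted. Triplicate; IC50 as mean ± SEM.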

The nature of test [4]: Inhibition of GAT3-mediated [3H]GABA uptake in bovine brain stem membrane fraction 2C compound preincubated for 10 mins by scintillation counting. The test is classed as cell membranes, Bos taurus. In short, it runs like this: as §2
The species named for test [5] is Sus scrofa. In words: Inhibition of GAT1-mediated [3H]GABA uptake in porcine frontal cortex membrane fraction 2B assessed as remaining GABA uptake activity preincubated at 100 uM for 10 mins by scintillation counting. The class given is cell membranes. The essentials:
as §1

A short description of test [6]: Inhibition of GAT3-mediated [3H]GABA uptake in porcine brain stem membrane fraction 2C compound preincubated for 10 mins by scintillation counting. The class given is cell membranes, Sus scrofa. In short, it runs like this: as §2
For test [7], the species on record is Sus scrofa. Put plainly: Inhibition of GAT3-mediated [3H]GABA uptake in porcine brain stem membrane fraction 2C assessed as remaining GABA uptake activity preincubated at 100 uM for 10 mins by scintillation counting. The class given is cell membranes. In short, it runs like this: as §1
The nature of test [8]: Inhibition of GAT1-mediated [3H]GABA uptake in porcine frontal cortex membrane fraction 2B compound preincubated for 10 mins by scintillation counting. The test is classed as cell membranes, Sus scrofa. In short, it runs like this: as §2
The nature of test [9]: Inhibition of GAT1-mediated [3H]GABA uptake in calf frontal cortex membrane fraction 2B compound preincubated for 10 mins by scintillation counting. The class given is cell membranes, Bos taurus. The essentials:
as §2

The nature of test [10]: Inhibition of GAT3-mediated [3H]GABA uptake in calf brain stem membrane fraction 2C compound preincubated for 10 mins by scintillation counting. The class given is cell membranes, Bos taurus. In short, it runs like this:
as §2

For test [11], the species on record is Bos taurus. Put plainly: Inhibition of GAT3-mediated [3H]GABA uptake in calf brain stem membrane fraction 2C assessed as remaining GABA uptake activity preincubated at 100 uM for 10 mins by scintillation counting. The class given is cell membranes. In short, it runs like this: as §1
Test [12] is filed under the species Bos taurus. In words: Inhibition of GAT1-mediated [3H]GABA uptake in calf frontal cortex membrane fraction 2B assessed as remaining GABA uptake activity preincubated at 100 uM for 10 mins by scintillation counting. The class given is cell membranes. In short, it runs like this:
as §1

Molecules are shown by their SMILES. A value given as a limit tells only on which side of the number the result lay.

Turning to `COc1ccc([C@@]2(O)C[C@@H](C(=O)O)N(CCC=C(c3ccccc3)c3ccccc3)C2)cc1`, the Activity in the test filed under Bos taurus [1] and in the test listed under Bos taurus [2] was more than 50% throughout. Besides, the IC50 in test [3] and in test [4] was more than 100 µM throughout.

Take `COc1ccc([C@@]2(O)CN[C@H](C(=O)O)C2)cc1`: the Activity in the test filed under Sus scrofa [5] and in the test listed under Sus scrofa [7] was more than 50% throughout. The IC50 in test [6] and in test [8] was more than 100 µM each time.

For the compound `COc1ccc(C(OCCN2C[C@@](O)(c3ccc(OC)cc3)C[C@H]2CC(=O)O)(c2ccc(OC)cc2)c2ccc(OC)cc2)cc1`, the IC50 (as a rule, the concentration at which inhibition is half-maximal) in [6] was found to be 78.9 µM; in test [8], 75.2 µM.

Take `COc1ccc(C(OCCN2C[C@@](O)(c3ccc(OC)cc3)C[C@@H]2C(=O)O)(c2ccc(OC)cc2)c2ccc(OC)cc2)cc1`: the IC50 is 38 µM in test [6] and 56 µM in [8].

As for `COc1ccc([C@@]2(O)CN[C@H](CC(=O)O)C2)cc1`, the Activity in the test filed under Sus scrofa [5] and in the test listed under Sus scrofa [7] was more than 50% in each case. For the same compound, the IC50 in [6] and in test [8] was more than 100 µM each time.

With `COc1ccc([C@]2(O)C[C@@H](C(=O)O)N(CCC=C(c3ccccc3)c3ccccc3)C2)cc1`, in the test listed under Bos taurus [2], the Activity is more than 50%. The IC50 was more than 100 µM in test [3] and 237 µM in [4].

With `COc1ccc([C@]2(O)CN[C@@H](C(=O)O)C2)cc1`, the Activity in the test listed under Sus scrofa [5] and in the test listed under Sus scrofa [7] was more than 50% in each case. For the same compound, the IC50 in [6] and in test [8] was more than 100 µM each time.

With `COc1ccc([C@]2(O)C[C@@H](CC(=O)O)N(CCC=C(c3sccc3C)c3sccc3C)C2)cc1`, the Activity in the test filed under Sus scrofa [5] was more than 50%. Moreover, the IC50 is 124 µM in test [6] and more than 100 µM in test [8].

As to `COc1ccc([C@]2(O)CN[C@@H](CC(=O)O)C2)cc1`, the Activity in the test listed under Sus scrofa [5] and in the test filed under Sus scrofa [7] was more than 50% each time. The IC50 in test [6] and in test [8] was more than 100 µM throughout.

`COc1ccc(C(OCCN2C[C@](O)(c3ccc(OC)cc3)C[C@H]2C(=O)O)(c2ccc(OC)cc2)c2ccc(OC)cc2)cc1`: the figures for the IC50 in test [3] and in test [4] were 45.1 µM and 29.7 µM, respectively.

With `COc1ccc(C(OCCN2C[C@](O)(c3ccc(OC)cc3)C[C@H]2CC(=O)O)(c2ccc(OC)cc2)c2ccc(OC)cc2)cc1`, the IC50 in test [6] turned out to be 66.7 µM; in [8] it was 48.4 µM.

As for `COc1ccc(C(OCCN2C[C@](O)(c3ccc(OC)cc3)C[C@@H]2CC(=O)O)(c2ccc(OC)cc2)c2ccc(OC)cc2)cc1`, the values for the IC50 in test [6] and in [8] were 65.4 µM and 64.5 µM, respectively.

Regarding `COc1ccc([C@@]2(O)C[C@H](CC(=O)O)N(CCC=C(c3sccc3C)c3sccc3C)C2)cc1`, the IC50 was more than 100 µM in test [6] and 114 µM in [8]. For the same compound, in the test filed under Sus scrofa [7], the Activity was more than 50%.

Take `COc1ccc([C@]2(O)C[C@H](C(=O)O)N(CCC=C(c3ccccc3)c3ccccc3)C2)cc1`: the IC50 in [9] and in [10] was more than 100 µM in each case. In addition, the Activity in the test filed under Bos taurus [11] and in the test filed under Bos taurus [12] was more than 50% in each case.

`COc1ccc([C@]2(O)C[C@H](CC(=O)O)N(CCC=C(c3sccc3C)c3sccc3C)C2)cc1`: the Activity in the test listed under Sus scrofa [5] and in the test filed under Sus scrofa [7] was more than 50% in each case. The IC50 in test [6] and in [8] was more than 100 µM in each case.

Regarding `COc1ccc([C@@]2(O)C[C@@H](CC(=O)O)N(CCC=C(c3sccc3C)c3sccc3C)C2)cc1`, the Activity in the test listed under Sus scrofa [5] was more than 50%. Moreover, the IC50 is 122 µM in test [6] and more than 100 µM in test [8].

With `COc1ccc(C(OCCN2C[C@@](O)(c3ccc(OC)cc3)C[C@H]2C(=O)O)(c2ccc(OC)cc2)c2ccc(OC)cc2)cc1`, the IC50 in test [3] is 68.1 µM; in test [4] it was 63.3 µM.

For the compound `COc1ccc(C(OCCN2C[C@](O)(c3ccc(OC)cc3)C[C@@H]2C(=O)O)(c2ccc(OC)cc2)c2ccc(OC)cc2)cc1`, in the test listed under Bos taurus [1], the Activity was more than 50%. Moreover, the IC50 was more than 100 µM in test [4] and 71 µM in test [8].

As to `COc1ccc(C(OCCN2C[C@@](O)(c3ccc(OC)cc3)C[C@@H]2CC(=O)O)(c2ccc(OC)cc2)c2ccc(OC)cc2)cc1`, the IC50 was found to be 66.1 µM in [6] and 59.2 µM in test [8].

As for `COc1ccc([C@@]2(O)C[C@H](C(=O)O)N(CCC=C(c3ccccc3)c3ccccc3)C2)cc1`, the IC50 in [9] and in test [10] was more than 100 µM each time. Moreover, the Activity in the test filed under Bos taurus [11] and in the test listed under Bos taurus [12] was more than 50% each time.
